From ChEMBL document CHEMBL1127060 (1993)
The source made the active and inactive calls. The rule behind the calls is not given here.

What was measured:
Cavia porcellus [1] = species: Cavia porcellus; test: Tested for relaxation of carbachol-contracted guinea pig taenia coli at 37 degree C; Significantly more potent than ATP; type: functional
[2] = Agonism at turkey erythrocyte P2Y receptor.; type: functional, Meleagris gallopavo
Summary of the method: (§1)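 Turkey erythrocytes labeled 18–24 h at 37 °C with 2-[3H]myo-inositol in inositol-free DMEM; ghosts made by hypotonic lysis (5 mM Na phosphate pH 7.4, 5 mM MgCl2, 1 mM EGTA). PLC assay: ~175 μg protein ghosts, 1 μM GTPγS, Hepes pH 7.0 medium with 424 μM CaCl2, 2 mM EGTA; 5 min, 30 °C; total [3H]inositol phosphates by anion exchange; K0.5 averaged from 3–8 curves.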

Oryctolagus cuniculus [3] = species: Oryctolagus cuniculus; test: Tested for relaxation of carbachol-contracted rabbit mesenteric artery at 37 degree C; Potency equal to 2MeSATP; type: functional
Cavia porcellus [4] = species: Cavia porcellus; test: Tested for contraction of guinea pig vas deferens at 37 degree C; Potency equal to ATP; type: functional
Cavia porcellus [5] = species: Cavia porcellus; test: Tested for contraction of guinea pig isolated urinary bladder detrusor muscle at 37 degree C; Potency equal to ATP; type: functional; details: Muscle tissue
Oryctolagus cuniculus [6] = species: Oryctolagus cuniculus; test: Tested for contraction of rabbit saphenous artery produced by 1 uM alpha,beta-MeATP at 37 degree C; Not active; type: functional
Oryctolagus cuniculus [7] = species: Oryctolagus cuniculus; test: Tested for relaxation of carbachol-contracted rabbit aorta at 37 degree C; More potent or equal to 2MeSATP; type: functional
Cavia porcellus [8] = species: Cavia porcellus; test: Tested for relaxation of carbachol-contracted guinea pig taenia coli at 37 degree C; Potency equal to ATP; type: functional
Oryctolagus cuniculus [9] = species: Oryctolagus cuniculus; test: Tested for relaxation of carbachol-contracted rabbit mesenteric artery at 37 degree C; Less potent or equal to 2MeSATP; type: functional
Cavia porcellus [10] = species: Cavia porcellus; test: Tested for contraction of guinea pig vas deferens at 37 degree C; Less potent than or equal to ATP; type: functional
Oryctolagus cuniculus [11] = species: Oryctolagus cuniculus; test: Tested for relaxation of carbachol-contracted rabbit aorta at 37 degree C; Significantly more potent than 2MeSATP; type: functional
Oryctolagus cuniculus [12] = species: Oryctolagus cuniculus; test: Tested for relaxation of carbachol-contracted rabbit mesenteric artery at 37 degree C; Significantly more potent than 2MeSATP; type: functional
Cavia porcellus [13] = species: Cavia porcellus; test: Tested for contraction of guinea pig vas deferens at 37 degree C; Significantly more potent than ATP; type: functional
Oryctolagus cuniculus [14] = species: Oryctolagus cuniculus; test: Tested for contraction of rabbit saphenous artery produced by 1 uM alpha,beta-MeATP at 37 degree C; type: functional
Cavia porcellus [15] = species: Cavia porcellus; test: Tested for contraction of guinea pig isolated urinary bladder detrusor muscle at 37 degree C; Less potent than or equal to ATP; type: functional; details: Muscle tissue
Cavia porcellus [16] = species: Cavia porcellus; test: Tested for contraction of guinea pig isolated urinary bladder detrusor muscle at 37 degree C; Significantly more potent than ATP; type: functional; details: Muscle tissue
Cavia porcellus [17] = species: Cavia porcellus; test: Tested for contraction of guinea pig isolated urinary bladder detrusor muscle by 1 uM alpha,beta-MeATP at 37 degree C; Not active; type: functional; details: Muscle tissue
Oryctolagus cuniculus [18] = species: Oryctolagus cuniculus; test: Tested for relaxation of carbachol-contracted rabbit mesenteric artery at 37 degree C; Not active; type: functional
Oryctolagus cuniculus [19] = species: Oryctolagus cuniculus; test: Tested for relaxation of carbachol-contracted rabbit mesenteric artery at 37 degree C; Significantly less potent than 2MeSATP; type: functional
Cavia porcellus [20] = species: Cavia porcellus; test: Tested for contraction of guinea pig vas deferens at 37 degree C; Not active; type: functional
Meleagris gallopavo [21] = test: Stimulating production of inositol phosphate in turkey erythrocyte membranes at a concentration of 100 uM; Inactive; type: functional, cell membranes; summary of the method: as §1
Cavia porcellus [22] = species: Cavia porcellus; test: Tested for contraction of guinea pig vas deferens at 37 degree C; More potent than or equal to ATP; type: functional
Cavia porcellus [23] = species: Cavia porcellus; test: Tested for contraction of guinea pig isolated urinary bladder detrusor muscle at 37 degree C; Not active; type: functional; details: Muscle tissue
Oryctolagus cuniculus [24] = species: Oryctolagus cuniculus; test: Tested for relaxation of carbachol-contracted rabbit mesenteric artery at 37 degree C; More potent than or equal to 2MeSATP; type: functional
Meleagris gallopavo [25] = test: Induction of inositol phosphate in turkey erythrocyte membranes at 100 uM; Inactive; type: functional, cell membranes; summary of the method: as §1
Cavia porcellus [26] = species: Cavia porcellus; test: Tested for contraction of guinea pig isolated urinary bladder detrusor muscle at 37 degree C; More potent than or equal to ATP; type: functional; details: Muscle tissue
Oryctolagus cuniculus [27] = species: Oryctolagus cuniculus; test: Tested for relaxation of carbachol-contracted rabbit aorta at 37 degree C; Not active; type: functional
Cavia porcellus [28] = species: Cavia porcellus; test: Tested for relaxation of carbachol-contracted guinea pig taenia coli at 37 degree C; Significantly less potent than ATP; type: functional
Cavia porcellus [29] = species: Cavia porcellus; test: Tested for contraction of guinea pig isolated urinary bladder detrusor muscle at 37 degree C; 100 times more potent than ATP; type: functional; details: Muscle tissue
Oryctolagus cuniculus [30] = species: Oryctolagus cuniculus; test: Tested for relaxation of carbachol-contracted rabbit aorta at 37 degree C; Potency equal to 2MeSATP; type: functional
Meleagris gallopavo [31] = test: Tested for stimulation of production of inositol phosphate in turkey erythrocyte membrane; Not active; type: functional; summary of the method: as §1
Oryctolagus cuniculus [32] = species: Oryctolagus cuniculus; test: Tested for relaxation of carbachol-contracted rabbit aorta at 37 degree C; More potent than or equal to 2MeSATP; type: functional

Nc1nc(Cl)nc2c1ncn2[C@@H]1O[C@H](COP(=O)(O)OP(=O)(O)OP(=O)(O)O)[C@@H](O)[C@H]1O
Relative activity (Cavia porcellus [1]): 7.2 | K 0.5 [2]: 72 nM | Relative activity (Oryctolagus cuniculus [3]): 6.2 | Relative activity (Cavia porcellus [4]): Active | Relative activity (Cavia porcellus [5]): Active | Relative activity (Oryctolagus cuniculus [6]): inactive | Relative activity (Oryctolagus cuniculus [7]): 5.8

Nc1ncnc2c1ncn2[C@@H]1O[C@H](COP(=O)(O)OP(=O)(O)O)[C@@H](O)[C@H]1O [ADENOSINE DIPHOSPHATE]
Relative activity (Cavia porcellus [8]): Active | K 0.5 [2]: 8000 nM | Relative activity (Cavia porcellus [5]): Active | Relative activity (Oryctolagus cuniculus [6]): inactive | Relative activity (Oryctolagus cuniculus [9]): 5.2 | Relative activity (Cavia porcellus [10]): Partially active | Relative activity (Oryctolagus cuniculus [7]): 5.2

Nc1nc(SCCc2ccc([N+](=O)[O-])cc2)nc2c1ncn2C1O[C@H](COP(=O)(O)OP(=O)(O)OP(=O)(O)O)[C@@H](O)[C@H]1O (stereo partly drawn)
Relative activity (Cavia porcellus [1]): 8 | Relative activity (Oryctolagus cuniculus [11]): 6.2 | K 0.5 [2]: 12 nM | Relative activity (Oryctolagus cuniculus [12]): 7 | Relative activity (Cavia porcellus [13]): Active | Relative activity (Oryctolagus cuniculus [14]): 2.6% | Relative activity (Cavia porcellus [15]): Partially active

Nc1ccc(CCSc2nc(N)c3ncn([C@@H]4O[C@H](COP(=O)(O)OP(=O)(O)OP(=O)(O)O)[C@@H](O)[C@H]4O)c3n2)cc1
K 0.5 [2]: 1.53 nM

Nc1nc(SCCc2ccccc2)nc2c1ncn2C1O[C@H](COP(=O)(O)OP(=O)(O)OP(=O)(O)O)[C@@H](O)[C@H]1O (stereo partly drawn)
Relative activity (Cavia porcellus [16]): Active | Relative activity (Cavia porcellus [1]): 7.1 | Relative activity (Oryctolagus cuniculus [11]): 6.5 | K 0.5 [2]: 30 nM | Relative activity (Oryctolagus cuniculus [12]): 6.2 | Relative activity (Cavia porcellus [13]): Active | Relative activity (Oryctolagus cuniculus [6]): inactive

C=CCCCCSc1nc(N)c2ncn(C3O[C@H](COP(=O)(O)OP(=O)(O)O)[C@@H](O)[C@H]3O)c2n1 (stereo partly drawn)
Relative activity (Cavia porcellus [1]): 8.1 | K 0.5 [2]: 4 nM

CNc1ncnc2c1ncn2[C@@H]1O[C@H](COP(=O)(O)OP(=O)(O)OP(=O)(O)O)[C@@H](O)[C@H]1O
Relative activity (Cavia porcellus [8]): 5.8 | Relative activity (Cavia porcellus [17]): inactive | K 0.5 [2]: 19000 nM | Relative activity (Oryctolagus cuniculus [18]): inactive | Relative activity (Oryctolagus cuniculus [19]): Partially active | Relative activity (Cavia porcellus [20]): inactive | Relative activity (Oryctolagus cuniculus [6]): inactive

CSc1nc(N)c2ncn([C@@H]3O[C@H](COP(=O)(O)OP(=O)(O)OP(=O)(O)O)[C@@H](O)[C@H]3O)c2n1
Relative activity (Cavia porcellus [1]): 8 | Relative activity (Oryctolagus cuniculus [11]): 6.8 | K 0.5 [2]: 8 nM | Relative activity (Oryctolagus cuniculus [12]): 6.5 | Relative activity (Cavia porcellus [4]): Active | Relative activity (Cavia porcellus [5]): Active | Relative activity (Oryctolagus cuniculus [6]): inactive

Nc1nc(SCCCCCCCS)nc2c1ncn2C1O[C@H](COP(=O)(O)OP(=O)(O)OP(=O)(O)O)[C@@H](O)[C@H]1O (stereo partly drawn)
K 0.5 [2]: 773 nM

C=CCCCCSc1nc(N)c2ncn(C3O[C@H](CO)[C@@H](O)[C@H]3O)c2n1 (stereo partly drawn)
Activity (Meleagris gallopavo [21]): inactive

CCCCCCSc1nc(N)c2ncn(C3O[C@H](COP(=O)(O)OP(=O)(O)OP(=O)(O)O)[C@@H](O)[C@H]3O)c2n1 (stereo partly drawn)
Relative activity (Cavia porcellus [1]): 7.5 | Relative activity (Cavia porcellus [22]): Active | Relative activity (Oryctolagus cuniculus [11]): 6.7 | K 0.5 [2]: 5 nM | Relative activity (Oryctolagus cuniculus [12]): 6.7 | Relative activity (Cavia porcellus [5]): Active | Relative activity (Oryctolagus cuniculus [6]): inactive

C=CCCCCSc1nc(N)c2ncn(C3O[C@H](COP(=O)(O)O)[C@@H](O)[C@H]3O)c2n1 (stereo partly drawn)
Relative activity (Cavia porcellus [8]): 5 | Relative activity (Oryctolagus cuniculus [11]): 7 | K 0.5 [2]: 328 nM | Relative activity (Cavia porcellus [23]): inactive | Relative activity (Cavia porcellus [20]): inactive | Relative activity (Oryctolagus cuniculus [24]): 6.3 | Relative activity (Oryctolagus cuniculus [6]): inactive

CSc1nc(N)c2ncn([C@@H]3O[C@H](COP(=O)(O)OP(=O)(O)O)[C@@H](O)[C@H]3O)c2n1
Relative activity (Oryctolagus cuniculus [11]): Active | K 0.5 [2]: 6 nM | Relative activity (Oryctolagus cuniculus [12]): Active

Nc1nc(SCCc2ccc([N+](=O)[O-])cc2)nc2c1ncn2C1O[C@H](CO)[C@@H](O)[C@H]1O (stereo partly drawn)
Activity (Meleagris gallopavo [25]): inactive

C=CCCCCSc1nc(N)c2ncn(C3O[C@H](COP(=O)(O)OP(=O)(O)OP(=O)(O)O)[C@@H](O)[C@H]3O)c2n1 (stereo partly drawn)
Relative activity (Cavia porcellus [1]): 7.9 | K 0.5 [2]: 10 nM | Relative activity (Oryctolagus cuniculus [12]): 7 | Relative activity (Cavia porcellus [26]): Active | Relative activity (Cavia porcellus [4]): Active | Relative activity (Oryctolagus cuniculus [6]): inactive

C=CCCCCSc1nc(NC)c2ncn(C3O[C@H](COP(=O)(O)O)[C@@H](O)[C@H]3O)c2n1 (stereo partly drawn)
Relative activity (Oryctolagus cuniculus [27]): inactive | K 0.5 [2]: >100000 nM | Relative activity (Oryctolagus cuniculus [18]): inactive | Relative activity (Cavia porcellus [23]): inactive | Relative activity (Cavia porcellus [20]): inactive | Relative activity (Oryctolagus cuniculus [14]): 6.7% | Relative activity (Cavia porcellus [28]): Partially active

N#CCCCCCCSc1nc(N)c2ncn(C3O[C@H](COP(=O)(O)OP(=O)(O)OP(=O)(O)O)[C@@H](O)[C@H]3O)c2n1 (stereo partly drawn)
Relative activity (Cavia porcellus [1]): 8.6 | Relative activity (Oryctolagus cuniculus [11]): 7 | K 0.5 [2]: 10 nM | Relative activity (Oryctolagus cuniculus [12]): 6.9 | Relative activity (Cavia porcellus [29]): Active | Relative activity (Cavia porcellus [13]): Active | Relative activity (Oryctolagus cuniculus [14]): 9.2%

N#CSCCCCCCCSc1nc(N)c2ncn(C3O[C@H](COP(=O)(O)OP(=O)(O)OP(=O)(O)O)[C@@H](O)[C@H]3O)c2n1 (stereo partly drawn)
K 0.5 [2]: 25.9 nM

NCCCCCCCSc1nc(N)c2ncn(C3O[C@H](COP(=O)(O)OP(=O)(O)OP(=O)(O)O)[C@@H](O)[C@H]3O)c2n1 (stereo partly drawn)
K 0.5 [2]: 72.8 nM

Nc1ncnc2c1ncn2[C@@H]1O[C@H](COP(=O)(O)O)[C@@H](O)[C@H]1O [ADENOSINE PHOSPHATE]
Relative activity (Cavia porcellus [23]): inactive | Relative activity (Oryctolagus cuniculus [30]): 4.8 | Relative activity (Cavia porcellus [20]): inactive | Relative activity (Cavia porcellus [28]): Partially active | K 0.5 (Meleagris gallopavo [31]): inactive | Relative activity (Oryctolagus cuniculus [6]): inactive | Relative activity (Oryctolagus cuniculus [9]): 5

Nc1ncnc2c1ncn2[C@@H]1O[C@H](CO)[C@@H](O)[C@H]1O [ADENOSINE]
Relative activity (Oryctolagus cuniculus [3]): 6 | Relative activity (Cavia porcellus [23]): inactive | Relative activity (Cavia porcellus [20]): inactive | Relative activity (Cavia porcellus [28]): 3.9 | K 0.5 (Meleagris gallopavo [31]): inactive | Relative activity (Oryctolagus cuniculus [24]): 5.7 | Relative activity (Oryctolagus cuniculus [6]): inactive

Nc1nc(SC2CCCCC2)nc2c1ncn2C1O[C@H](COP(=O)(O)OP(=O)(O)OP(=O)(O)O)[C@@H](O)[C@H]1O (stereo partly drawn)
Relative activity (Cavia porcellus [1]): 8 | Relative activity (Cavia porcellus [22]): Active | Relative activity (Oryctolagus cuniculus [32]): 6.3 | K 0.5 [2]: 24 nM | Relative activity (Cavia porcellus [5]): Active | Relative activity (Oryctolagus cuniculus [24]): 5.9 | Relative activity (Oryctolagus cuniculus [6]): inactive
